Holding throughout (format): functional
The test system of assay [1] is Mycoplasmoides pneumoniae. The assay is described as follows: Antimicrobial activity against macrolide-susceptible Mycoplasma pneumoniae isolated from pediatric patients with community-acquired pneumonia after 10 to 14 days by microdilution method. In short, it runs like this:
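Pediatric CAP nasopharyngeal isolates, cultured in PPLO broth from real-time PCR-positive samples; strain M129 as control. Broth microdilution in PPLO broth: inoculum estimated at 10^5 CFU/ml added 1:10 to serially diluted antibiotic. Incubated aerobically at 37°C for 10–14 days, until the antibiotic-free growth control changed colour. MIC taken as lowest concentration preventing colour change; MIC50/MIC90 and range reported.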
(In general: In broth dilution the organism is exposed to a series of concentrations in liquid medium.)

Assay [2] deals with Mycoplasmoides pneumoniae. The assay is described as follows: Antimicrobial activity against macrolide-resistant Mycoplasma pneumoniae harboring A2063G transition in domain V of 23S rRNA isolated from pediatric patients with community-acquired pneumonia after 10 to 14 days by microdilution method. In short, it runs like this: (§1)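 Clinical isolates cultured from PCR-positive pediatric nasopharyngeal samples in PPLO broth; resistance mutation identified by full-length 23S rRNA gene sequencing. Broth microdilution in PPLO broth containing serially diluted antibiotics, inoculum estimated at 10^5 CFU/ml in culture. Incubated aerobically at 37°C for 10 to 14 days until the antibiotic-free control changed colour. MIC was the lowest concentration preventing the colour change. Strain M129 served as control.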

In assay [3] the test system is Mycoplasmoides pneumoniae. The assay is described as follows: Antimicrobial activity against macrolide-resistant Mycoplasma pneumoniae harboring A2064G transition in domain V of 23S rRNA isolated from pediatric patients with community-acquired pneumonia after 10 to 14 days by microdilution method. In a few lines: as §1

Structures are written as SMILES. ≈ marks a conversion by molar mass, not a printed value.

One may read the MIC50 as the lowest concentration that inhibits either 50% of growth or 50% of the strains tested, depending on the study. The MIC90 is the lowest concentration that inhibits either 90% of growth or 90% of the strains tested, depending on the study. In the case of `CC[C@H]1OC(=O)[C@H](C)[C@@H](O[C@H]2C[C@@](C)(OC)[C@@H](O)[C@H](C)O2)[C@H](C)[C@@H](O[C@@H]2O[C@H](C)C[C@H](N(C)C)[C@H]2O)[C@](C)(OC)C[C@@H](C)C(=O)[C@H](C)[C@@H](O)[C@]1(C)O` [CLARITHROMYCIN], the MIC50 in assay [1] was found to be 0.0039 µg/mL (≈ 0.00521 µM); in assay [2], 64 µg/mL (≈ 85.6 µM); in assay [3], 64 µg/mL (≈ 85.6 µM). Moreover, the results for the MIC90 in assay [1], in assay [2] and in assay [3] were 0.0078 µg/mL (≈ 0.0104 µM), over 64 µg/mL and 64 µg/mL (≈ 85.6 µM), respectively.
Consider `C[C@H]1COc2c(N3CCN(C)CC3)c(F)cc3c(=O)c(C(=O)O)cn1c23.C[C@H]1COc2c(N3CCN(C)CC3)c(F)cc3c(=O)c(C(=O)O)cn1c23.O` [LEVOFLOXACIN], for which the MIC50 was found to be 0.5 µg/mL in assay [1], 1 µg/mL in assay [2] and 1 µg/mL in assay [3]. Further, the MIC90 in assay [1], in assay [2] and in assay [3] was 1 µg/mL each time.
Usually MIC stands for the least concentration at which growth counts as inhibited. High values mean a less susceptible organism, low ones a more susceptible organism. In assay [1], `CC[C@H]1OC(=O)[C@H](C)[C@@H](O[C@H]2C[C@@](C)(OC)[C@@H](O)[C@H](C)O2)[C@H](C)[C@@H](O[C@@H]2O[C@H](C)C[C@H](N(C)C)[C@H]2O)[C@](C)(O)C[C@@H](C)C(=O)[C@H](C)[C@@H](O)[C@]1(C)O` [ERYTHROMYCIN] came in with an MIC50 of 0.0078 µg/mL (≈ 0.0106 µM) and an MIC90 of 0.0156 µg/mL (≈ 0.0213 µM). In assay [2], this compound showed an MIC50 of 64 µg/mL (≈ 87.2 µM) and an MIC90 of over 64 µg/mL. In assay [3], this compound had an MIC of at least 64 µg/mL, an MIC50 of over 64 µg/mL and an MIC90 of over 64 µg/mL.
Regarding `CC[C@H]1OC(=O)[C@H](C)C(=O)[C@H](C)[C@@H](O[C@@H]2O[C@H](C)C[C@H](N(C)C)[C@H]2O)[C@](C)(OC)C[C@@H](C)C(=O)[C@H](C)[C@H]2N(CCCCn3cnc(-c4cccnc4)c3)C(=O)O[C@]12C` [TELITHROMYCIN], the MIC50 in assay [1] is 0.00098 µg/mL (≈ 0.00121 µM); in assay [2], 32 µg/mL (≈ 39.4 µM); in assay [3] it was 4 µg/mL (≈ 4.93 µM). Besides, the values for the MIC90 in assay [1], in assay [2] and in assay [3] were 0.00195 µg/mL (≈ 0.0024 µM), 64 µg/mL (≈ 78.8 µM) and 16 µg/mL (≈ 19.7 µM), respectively.
For the compound `CN(C)c1ccc(O)c2c1C[C@H]1C[C@H]3[C@H](N(C)C)C(O)=C(C(N)=O)C(=O)[C@@]3(O)C(O)=C1C2=O` [MINOCYCLINE], the MIC50 in assay [1], in assay [2] and in assay [3] was 0.5 µg/mL (≈ 1.09 µM) in each case. Besides, the MIC90 in assay [1], in assay [2] and in assay [3] was 1 µg/mL (≈ 2.19 µM) each time.
As for `CO[C@@H]1[C@@H](O[C@@H]2O[C@H](C)[C@@H](O[C@H]3C[C@@](C)(O)[C@@H](OC(=O)CC(C)C)[C@H](C)O3)[C@H](N(C)C)[C@H]2O)[C@@H](CC=O)C[C@@H](C)[C@@H](O)/C=C/C=C/C[C@@H](C)OC(=O)C[C@H]1OC(C)=O` [JOSAMYCIN], the MIC50 in assay [1] was determined as 0.0313 µg/mL (≈ 0.0378 µM); in assay [2], 8 µg/mL (≈ 9.66 µM); in assay [3] it was 64 µg/mL (≈ 77.3 µM). Further, the MIC90 in assay [1] is 0.0625 µg/mL (≈ 0.0755 µM); in assay [2], 16 µg/mL (≈ 19.3 µM); in assay [3], over 64 µg/mL.
For the compound `CC[C@H]1OC(=O)[C@H](C)[C@@H](O[C@H]2C[C@@](C)(OC)[C@@H](O)[C@H](C)O2)[C@H](C)[C@@H](O[C@@H]2O[C@H](C)C[C@H](N(C)C)[C@H]2O)[C@](C)(O)C[C@@H](C)CN(C)[C@H](C)[C@@H](O)[C@]1(C)O` [AZITHROMYCIN], the figures for the MIC50 in assay [1], in assay [2] and in assay [3] were 0.00049 µg/mL (≈ 0.000654 µM), 32 µg/mL (≈ 42.7 µM) and 32 µg/mL (≈ 42.7 µM), respectively. Moreover, the MIC90 in assay [1] amounted to 0.00098 µg/mL (≈ 0.00131 µM); in assay [2], 64 µg/mL (≈ 85.4 µM); in assay [3], 64 µg/mL (≈ 85.4 µM).
Consider `CCCC(=O)O[C@H]1[C@H](C)O[C@@H](O[C@H]2[C@H](N(C)C)[C@@H](O)[C@H](O[C@H]3[C@@H](CC=O)C[C@@H](C)[C@@H](O)/C=C/C=C/C[C@@H](C)OC(=O)C[C@@H](O)[C@@H]3OC)O[C@@H]2C)C[C@@]1(C)OC(=O)CC` [ROKITAMYCIN], for which the MIC50 in assay [1] amounted to 0.0156 µg/mL (≈ 0.0188 µM); in assay [2], 0.125 µg/mL (≈ 0.151 µM); in assay [3], 16 µg/mL (≈ 19.3 µM). The MIC90 in assay [1] turned out to be 0.0156 µg/mL (≈ 0.0188 µM); in assay [2], 0.25 µg/mL (≈ 0.302 µM); in assay [3] it was 16 µg/mL (≈ 19.3 µM).

(Values after ChEMBL document CHEMBL1151455, “Increased macrolide resistance of Mycoplasma pneumoniae in pediatric patients with community-acquired pneumonia” (2008).)
